The list is not random: actives were taken first. Their share in the collection is about 2.5%.
NR2E3 ag-1 = activates human NR2E3 receptor; Q9Y5X4; actives 0.35% (n = 360,000); inhibition of corepressor binding, % at 3.98 µM; CHO-S Gal4-NCOR/VP16-NR2E3 two-hybrid, luciferase; AID 602229;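 active = inhibition above the mean of all tested compounds plus 3 SD, cut at about 70% in these data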;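 note: 0% = DMSO with NR2E3 transfected cells and 100% = cells lacking NR2E3 construct; higher means lower luciferase signal from less NR2E3 corepressor binding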
ADAM17 inh = inhibits human ADAM17; P78536; recombinant ADAM17, EDANS/DABCYL FRET peptide cleavage; inhibition, % at 6.95 µM; actives 0.83% (n = 370,000);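 active = inhibition above the mean of compounds lying between control limits plus 3 SD, set per campaign, cut at about 8.5% in these data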;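 note: 0% = DMSO-only wells as the low control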
ADAM10 inh = inhibits human ADAM10; O14672; actives 0.62% (n = 370,000); inhibition, % at 7 µM; recombinant ADAM10, EDANS/DABCYL FRET peptide cleavage, 3 h;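 active = inhibition above a per-campaign cutoff equal to the mean of compounds falling between control-based bounds plus 3 SD, cut at about 20% in these data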;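 note: 0% = DMSO wells while the 100% control is not disclosed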
JMJD2C inh = human JMJD2C demethylase inhibition | GST-JMJD2C(1-420) H3K9me3 demethylation, DELFIA europium | inhibition, % at 2.35 µM | actives 0.069% (n = 330,000) | AID 2099 | Q9H3R0;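 active = more than half of a compound's replicate wells show inhibition beyond 50%, single wells judged on their own value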;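 note: signal counts dimethyl H3K9 product captured on neutravidin plate; 0% = median of DMSO wells and 100% = 0.3 times that DMSO median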
proKLK7 act = proKLK7 (human) activation, primary screen; P49862; activation, % at 7 µM; actives 0.9% (n = 370,000); purified proKLK7, EDANS-DABCYL substrate fluorescence; 100% is mature enzyme control, 0% vehicle;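 active = activation above the mean of all tested compounds plus 3 SD, computed per campaign excluding outliers beyond control limits, cut at about 13% in these data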
NR2E3 ag-2 = NR2E3 (human) agonism. actives 0.12% (n = 320,000). Q9Y5X4. inhibition of corepressor binding, % at 4.78 µM. GST-NR2E3/biotin-RetCOR TR-FRET, 1536-well;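 active = percent inhibition above the cutoff of mean plus 3 SD of all tested compounds, set per screening campaign, cut at about 20% in these data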;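 note: 0% = DMSO wells and 100% = biotin wells as full block of FRET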
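Test system: GST-NR2E3 and biotin-RetCOR proteins | Quantity: 1.35 nM GST-tagged NR2E3 final | Medium: Tris pH 7.5 | Also added: 7 nM biotin-RetCOR | Dosing: Compound at 4.8 µM, single dose | Timing: 5 h at 4 °C | Detection: Time-resolved FRET | Read-out basis: Percent inhibition | Benchmarks: Biotin wells as high control, 0.6% DMSO wells as low control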
ADAM10 counter = counter-screen for ADAM17 exosite inhibitors: inhibitors of human ADAM10; shares compounds with ADAM17 inh; recombinant ADAM10, EDANS/DABCYL FRET peptide cleavage, 3 h; inhibition, % at 6.95 µM; actives 47% (n = 2,900); AID 743256;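 active = mean inhibition over the triplicate runs exceeds the activity threshold set in the earlier primary screen, cut at about 20% in these data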;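 note: 0% = DMSO wells and 100% = marimastat wells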
ADAM17 confirm = confirmation of inhibitors of human ADAM17; shares compounds with ADAM17 inh; recombinant ADAM17, EDANS/DABCYL QFRET peptide cleavage; inhibition, % at 6.95 µM; actives 65% (n = 2,900);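 active = mean inhibition across replicates above the hit cutoff set in the primary screen, cut at about 8.5% in these data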;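 note: 0% = DMSO wells and 100% = marimastat wells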
Numbers without * were called inactive; / = no result given; ! = repeats disagree.

SMILES	NR2E3 ag-1	ADAM17 inh	ADAM10 inh	JMJD2C inh	proKLK7 act	NR2E3 ag-2	ADAM10 counter	ADAM17 confirm
CC(C)c1cc(C(=O)N2CCCC(Nc3ccc(F)cc3)C2)n[nH]1 (stereo not drawn)	31	-3	-4	-23	0	-1	/	/
O=C(Cc1ccc(Br)cc1)OCC(=O)N1CCc2ccccc2C1	-5	-1	-2	3	0	4	/	/
CC(=O)Oc1ccc(N2C(=O)C3C4C=CC(O4)C3C2=O)cc1 (stereo not drawn)	-8	9.8*	-2	1	0	4	19	17*
O=C(CN1CCN(c2nc(-c3ccccc3)cs2)CC1)Nc1ccc(Cl)c(Cl)c1	/	8.8*	13	/	0	/	19	12*
COc1ccc(C(NC(=O)C2CCCCC2)c2c(O)ccc3ccccc23)cc1 (stereo not drawn)	-33	-3	-10	5	-3	2	/	/
CC(=O)Nc1ccc(Sc2ncnc3scc(-c4ccccc4)c23)cc1	4	10*	7	-3	-1	-2	14	10.0*
CS(=O)c1ccccc1-c1nc(-c2ccc([N+](=O)[O-])cc2)no1 (stereo not drawn)	5	11*	8	/	0	/	22*	8
CCOC(=O)[C@]12CCCCC/C=C\1N(CCc1ccc(Cl)cc1)C(=O)[C@H]2CC(=O)NCc1ccccc1	/	11*	14	/	0	/	25*	12*
C[C@H](CO)N1C[C@H](C)[C@@H](CN(C)S(=O)(=O)c2ccc(F)cc2)Oc2c(NC(=O)c3ccncc3)cccc2C1=O	-28	10*	12	/	-1	/	1	4
COC(=O)C1=C(C)N(Cc2ccc(C(F)(F)F)cc2)C(=NCc2ccc3c(c2)OCO3)NC1c1ccccc1 (stereo not drawn)	/	9.6*	10	/	0	/	10	5
CCCSc1nsc(NC(=O)CCC)n1	-144	9.2*	10	6	3	6	4	3
COC(=O)C1=C(C)N(Cc2cccc(C(F)(F)F)c2)C(=NCc2ccc3c(c2)OCO3)NC1c1ccccc1 (stereo not drawn)	/	-1	-4	/	1	/	/	/
Cc1ccccc1CN1CCCCC(NC(=O)c2cccc([N+](=O)[O-])c2)C1=O (stereo not drawn)	/	1	4	/	0	/	/	/
CC1=Nc2cc(C(=O)NCCN3CCOCC3)ccc2Sc2c(C)ccc(C)c21	-20	9.3*	1	10	1	1	-15	0
Cc1ccc(-c2nc3ccccc3nc2NN)cc1	-110	-95	-395	12	2	6	/	/
COc1ccc(S(=O)(=O)NCC(c2ccco2)N2CCc3ccccc32)cc1 (stereo not drawn)	-4	14*	18	-24	0	-2	18	12*
CC1CN(C(=O)/C=C/c2ccc(SC(F)F)cc2)CC(C)O1 (stereo not drawn)	-15	2	1	49	0	-4	/	/
Cc1cc(SCCOc2ccccc2)nc(N)n1	-63	11*	4	-13	0	-1	1	3
N#CCC(CNc1ncc(C(F)(F)F)cc1Cl)OC(=O)c1c(F)cccc1F (stereo not drawn)	-1	8	11	-3	0	-4	/	/
CN(c1ccc(C(=O)Nc2ccc3c(c2)OCO3)cc1)S(C)(=O)=O	-42	-1	-7	5	0	3	/	/
C[C@H](CO)N1C[C@H](C)[C@@H](CN(C)Cc2ccncc2)Oc2c(NC(=O)c3ccncc3)cccc2C1=O	12	-6	1	-11	0	/	/	/
COc1cccc(OC)c1NC(=O)CN1CCN(C)CC1	-29	-3	2	2	0	-2	/	/
COc1ccc(N(C)S(=O)(=O)c2cccc(C(=O)Nc3ccc4c(c3)OCCO4)c2)cc1	0	11*	14	-30	1	-8	24*	13*

Assay outcomes (PubChem)
